These results are taken from ChEMBL document CHEMBL3867488 (ACS Med Chem Lett, 2016).

Data set [1] deals with T1, Alpha-1-acid glycoprotein (Rattus norvegicus, UniProt P02764).
T1 sequence (P02764 whole entry): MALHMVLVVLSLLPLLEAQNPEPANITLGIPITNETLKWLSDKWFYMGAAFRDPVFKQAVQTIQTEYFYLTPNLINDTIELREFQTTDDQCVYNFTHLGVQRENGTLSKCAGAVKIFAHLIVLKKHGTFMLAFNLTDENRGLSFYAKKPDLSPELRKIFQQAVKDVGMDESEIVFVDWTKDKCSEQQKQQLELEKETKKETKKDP
Nature of the data set: Binding affinity to rat alpha-1-AGP at 1 uM measured after 4 hrs by equilibrium dialysis method relative to control. It is filed as ADME. The settings on record: rat alpha-1-acid glycoprotein, read-out: PB (converted).

Data set [2] has as its target T2, Oxysterols receptor LXR-beta (Homo sapiens, UniProt P55055).
T2 sequence (P55055 whole entry): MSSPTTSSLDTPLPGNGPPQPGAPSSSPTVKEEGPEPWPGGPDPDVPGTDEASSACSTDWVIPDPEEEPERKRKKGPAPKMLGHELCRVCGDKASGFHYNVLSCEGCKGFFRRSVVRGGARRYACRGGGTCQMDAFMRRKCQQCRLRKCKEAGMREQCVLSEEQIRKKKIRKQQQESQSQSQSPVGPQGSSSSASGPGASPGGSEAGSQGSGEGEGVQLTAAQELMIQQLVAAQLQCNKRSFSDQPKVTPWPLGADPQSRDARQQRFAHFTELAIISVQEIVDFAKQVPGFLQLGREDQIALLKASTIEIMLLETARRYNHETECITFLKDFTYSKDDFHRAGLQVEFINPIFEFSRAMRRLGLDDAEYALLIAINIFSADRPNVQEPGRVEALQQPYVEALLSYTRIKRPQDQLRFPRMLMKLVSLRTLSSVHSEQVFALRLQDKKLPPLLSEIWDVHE
Kind of data set: Agonist activity at LXR-beta in human whole blood assessed as ABCA1 gene induction by measuring ABCA1 mRNA level after 4 hrs by SYBR-Green dye-based Q-PCR analysis. The class given is tissue-based.

The target in data set [3] is T3, Oxysterols receptor LXR-alpha (Homo sapiens, UniProt Q13133).
T3 sequence (Q13133 whole entry): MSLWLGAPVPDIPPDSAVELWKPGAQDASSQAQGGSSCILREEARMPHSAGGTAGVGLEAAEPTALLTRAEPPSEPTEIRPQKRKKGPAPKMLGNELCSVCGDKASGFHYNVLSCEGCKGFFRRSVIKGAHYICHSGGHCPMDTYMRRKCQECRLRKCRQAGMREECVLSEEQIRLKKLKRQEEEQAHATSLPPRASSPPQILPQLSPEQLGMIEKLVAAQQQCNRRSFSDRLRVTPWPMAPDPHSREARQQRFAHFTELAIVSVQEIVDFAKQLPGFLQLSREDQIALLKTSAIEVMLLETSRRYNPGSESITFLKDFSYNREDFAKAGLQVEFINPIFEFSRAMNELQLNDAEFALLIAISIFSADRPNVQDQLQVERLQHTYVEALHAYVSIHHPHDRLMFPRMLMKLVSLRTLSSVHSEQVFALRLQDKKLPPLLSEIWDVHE
Nature of the data set: Agonist activity at human LXR-alpha expressed in African green monkey CV1 cells measured after 18 to 20 hrs by luciferase reporter gene assay. It is filed as cell-based, CV-1. (In general: In a reporter assay the amount or activity of a reporter protein is the signal.)

A short description of data set [4]: Half life in cynomolgus monkey at 0.2 mg/kg, iv administered as cassette dose by LC/MS/MS analysis. It is filed as ADME, organism-based, Macaca fascicularis. The settings on record: in vivo.
Data set [5] is described as follows: Half life in cynomolgus monkey at 1 mg/kg, iv administered as 10 mins infusion by LC/MS/MS analysis. The settings on record: in vivo. It is filed as ADME, organism-based, Macaca fascicularis.
The target of data set [6] is Alpha-1-acid glycoprotein 1 (Homo sapiens, UniProt P02763). Nature of the data set: Binding affinity to human alpha-1-AGP at 1 uM measured after 4 hrs by equilibrium dialysis method relative to control. The class given is ADME. The settings on record: human alpha-1-acid glycoprotein, read-out: PB. A general note: In equilibrium dialysis free small molecules cross a membrane that holds back macromolecules.

A short description of data set [7]: Half life in human plasma. It is filed as ADME, cell-free. The method in brief: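 Human plasma half-life was obtained from a clinical single ascending dose PK study.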
Data set [8] can be described thus: Binding affinity to dog alpha-1-AGP at 1 uM measured after 4 hrs by equilibrium dialysis method relative to control. The class given is ADME, Canis lupus familiaris. The settings on record: dog alpha-1-acid glycoprotein, read-out: PB (converted).
The target in data set [9] is T4, Oxysterols receptor LXR-beta (Homo sapiens) (UniProt P55055).
T4 sequence (whole entry): T2 sequence (P55055 whole entry)
Nature of the data set: Agonist activity at LXR-beta in human whole blood assessed as ABCA1 gene induction by measuring ABCA1 mRNA level after 4 hrs by SYBR-Green dye-based Q-PCR analysis relative to pan agonist 2-(4-(5-(5-cyano-1-(2,4-difluorobenzyl)-6-oxo-4-(trifluoromethyl)-1,6-dihydropyridin-2-yl)thiophen-2-yl)-3-methylphenyl)acetic acid. It is filed as tissue-based.

The target in data set [10] is T3, Oxysterols receptor LXR-alpha. Nature of the data set: Agonist activity at human LXR-alpha expressed in African green monkey CV1 cells measured after 18 to 20 hrs by luciferase reporter gene assay relative to pan agonist 1-(2,4-difluorobenzyl)-2-oxo-6-(4-phenoxyphenyl)-4-(trifluoromethyl)-1,2-dihydropyridine-3-carbonitrile. It is filed as cell-based. The settings on record: CV-1, human; read-out: Efficacy.

Data set [11] concerns the target T4, Oxysterols receptor LXR-beta (Homo sapiens). Nature of the data set: Agonist activity at LXR-beta in human whole blood assessed as ABCG1 gene induction by measuring ABCA1 mRNA level after 4 hrs by SYBR-Green dye-based Q-PCR analysis relative to pan agonist 2-(4-(5-(5-cyano-1-(2,4-difluorobenzyl)-6-oxo-4-(trifluoromethyl)-1,6-dihydropyridin-2-yl)thiophen-2-yl)-3-methylphenyl)acetic acid. It is filed as tissue-based.

A further data set deals with Albumin (Homo sapiens, UniProt P02768). Nature of the data set: Binding affinity to human serum albumin at 1 uM measured after 4 hrs by equilibrium dialysis method relative to control. It is filed as ADME. The settings on record: human serum albumin, read-out: PB.
In data set [12] the target is T2, Oxysterols receptor LXR-beta. Kind of data set: Agonist activity at LXR-beta in human HeLa cells assessed as induction of ABCA1 by beta-galactosidase/luciferase reporter gene assay. It is filed as cell-based. The method in brief:
(§1)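 HeLa cells carrying endogenous LXRα and LXRβ receptors, transfected with an ABCA1 LXREx3 reporter construct; agonist-driven reporter induction measured.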

Data set [13] concerns the target T4, Oxysterols receptor LXR-beta (Homo sapiens). Kind of data set: Agonist activity at LXR-beta in human HeLa cells assessed as induction of ABCA1 by beta-galactosidase/luciferase reporter gene assay relative to control. It is filed as cell-based. The method in brief:
as §1

Data set [14] concerns the target T2, Oxysterols receptor LXR-beta. Nature of the data set: Agonist activity at LXR-beta in human whole blood assessed as ABCG1 gene induction by measuring ABCA1 mRNA level after 4 hrs by SYBR-Green dye-based Q-PCR analysis. The class given is tissue-based.
The nature of data set [15]: Clearance in cynomolgus monkey at 0.2 mg/kg, iv administered as cassette dose by LC/MS/MS analysis. It is filed as ADME, organism-based, Macaca fascicularis. The settings on record: in vivo.
Data set [16] in a line: Effect on plasma triglyceride level in cynomolgus monkey at 10 mg/kg, po qd administered via gavage for 14 days measured after 24 hrs of last-dose relative to base line. The class given is ADME, organism-based, Macaca fascicularis. The settings on record: in vivo. A digest of the protocol: (§2)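 Cynomolgus monkeys dosed daily for 14 days. On day 14, plasma drug concentration was taken 5 h post-dose. Plasma triglycerides were expressed as % elevation over baseline, with significance tested by ANOVA (p < 0.05).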

For the next data set, the species on record is Macaca fascicularis. Nature of the data set: Agonist activity at LXR-beta in cynomolgus monkey whole blood assessed as ABCA1 gene induction by measuring ABCA1 mRNA level after 4 hrs by SYBR-Green dye-based Q-PCR analysis relative to control. The class given is tissue-based.
The subject of the next data set is Cynomolgus monkey. Nature of the data set: In vivo agonist activity at LXR-beta in cynomolgus monkey assessed as induction of ABCG1 gene at 10 mg/kg/day, po qd administered via gavage for 14 days. The class given is functional, Macaca fascicularis. The method in brief: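 Cynomolgus monkeys dosed daily for 14 days. ABCG1 mRNA induction measured in blood cells on day 14 and expressed as fold change. Plasma drug concentration taken about 5 h post-dose. Plasma triglycerides also measured against baseline, with significance by ANOVA.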

Data set [17] in a line: Plasma concentration in cynomolgus monkey at 10 mg/kg, po qd administered via gavage for 14 days measured after 5 hrs of last-dose by LC/MS/MS analysis. The class given is ADME, organism-based, Macaca fascicularis. A digest of the protocol:
as §2

Chain of Alpha-1-acid glycoprotein 1 (P02763 whole entry): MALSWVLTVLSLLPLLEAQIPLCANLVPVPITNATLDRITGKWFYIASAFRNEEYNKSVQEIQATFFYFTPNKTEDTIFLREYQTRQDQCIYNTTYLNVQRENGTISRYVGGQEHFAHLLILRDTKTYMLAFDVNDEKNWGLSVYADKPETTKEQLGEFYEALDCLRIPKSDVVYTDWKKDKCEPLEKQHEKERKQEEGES
Chain of Albumin (P02768 whole entry): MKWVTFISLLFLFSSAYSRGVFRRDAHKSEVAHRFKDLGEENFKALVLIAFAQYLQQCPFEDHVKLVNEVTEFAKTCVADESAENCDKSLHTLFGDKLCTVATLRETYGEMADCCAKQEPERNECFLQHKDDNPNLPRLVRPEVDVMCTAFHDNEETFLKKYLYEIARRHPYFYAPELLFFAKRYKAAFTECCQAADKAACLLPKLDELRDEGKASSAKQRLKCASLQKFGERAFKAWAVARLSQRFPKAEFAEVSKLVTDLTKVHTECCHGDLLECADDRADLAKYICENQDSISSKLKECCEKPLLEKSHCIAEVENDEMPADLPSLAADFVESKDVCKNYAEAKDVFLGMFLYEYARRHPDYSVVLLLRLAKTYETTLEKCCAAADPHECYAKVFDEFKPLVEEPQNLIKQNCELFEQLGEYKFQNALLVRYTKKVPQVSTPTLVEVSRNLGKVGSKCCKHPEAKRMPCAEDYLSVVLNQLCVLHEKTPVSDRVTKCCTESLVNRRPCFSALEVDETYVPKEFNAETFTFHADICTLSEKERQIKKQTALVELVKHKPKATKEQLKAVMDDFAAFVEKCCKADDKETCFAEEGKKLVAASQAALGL

With `CC(C)(O)c1cn(-c2ccc(-c3cccc(S(C)(=O)=O)c3)cc2)c(C(C)(C)c2ccccc2Cl)n1` [BMS-779788], the fraction unbound at 4 h, 1 µM in [1] was 0.08; in data set [6], 0.001; in data set [8], 0.02; at Albumin, 0.028 to 0.03. Moreover, the EC50 was 1200 nM in data set [2], 220 nM in data set [3], 33 nM in [12] and 1100 nM in [14]. The half-life in [4] is 8.9 h; in [7], 100 to 200 h. In data set [5], this compound registered a t1/2 of 7.4 h. Besides, the figures for the Efficacy in data set [9], in data set [11] and in [13] were 55%, 60% and 50%, respectively. The Emax in [10] amounted to 38%. This compound also came in with a clearance in [15] of 2.9 mL/min/kg.
`O=S(=O)(c1ccccc1)N(CC(F)(F)F)c1ccc(C(O)(C(F)(F)F)C(F)(F)F)cc1` [T091317] registered an Activity in data set [16] of 140%. The Efficacy in the data set filed under Macaca fascicularis was 100%. Moreover, the “fold change (FC)” value with Cynomolgus monkey came to 6. The compound further gave a concentration at 5 h in data set [17] of 200 nM.

In general, EC50 refers to the concentration at which the effect is half-maximal. The half-life is the time in which the quantity being followed falls by half. A word on the clearance: it is a measure of how efficiently the substance is removed, as volume per time.
